The source of these data is ChEMBL document CHEMBL1150768, “Conformationally constrained analogues of N-(piperidinyl)-5-(4-chlorophenyl)-1-(2,4- dichlorophenyl)-4-methyl-1H-pyrazole-3-carboxamide (SR141716): design, synthesis, computational analysis, and biological evaluations” (J Med Chem, 2008).

Test [1] deals with T1, Cannabinoid receptor 1 (Homo sapiens, UniProt P21554). Put plainly: biochemical. The test is classed as cell-based, HEK293.
Test [2] addresses T1, Cannabinoid receptor 1. Briefly: biochemical. The test is classed as cell-based, CHO-K1.
Test [3] addresses T2, Cannabinoid receptor 2 (Homo sapiens, UniProt P34972). Briefly: Displacement of [3H]CP-55940 from human CB2 receptor expressed in CHO-K1 cells. The test is classed as cell-based. The procedure, abridged: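 Human CB2 expressed in CHO-K1 cell membranes, […]. Nonspecific binding with 10 µM unlabeled agonist. Glass-fiber filtration, then liquid scintillation counting. Duplicates, 3-6 independent experiments.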
Background: In a radioligand displacement assay an active substance lowers the binding of a labelled ligand.

In test [4] the target is T1, Cannabinoid receptor 1. Put plainly: Binding affinity to CB1 receptor. In short, it runs like this:
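Membranes from HEK-293 cells expressing human CB1. […] incubated with tritiated agonist radioligand (7.2 nM) or [3H]SR141716 (20 nM) in 50 mM Tris-HCl, 1 mM EDTA, 3 mM MgCl2, 5 mg/mL BSA, pH 7.4, for 1 h at 30 °C. Nonspecific binding taken with 10 µM unlabeled ligand. Filtration, then scintillation counting. Duplicates, 3-6 independent experiments.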

The target in test [5] is T2, Cannabinoid receptor 2. Briefly: Binding affinity to CB2 receptor. The procedure, abridged:
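Human CB2 expressed in CHO-K1 cell membranes, […]. Displacement of tritiated agonist radioligand (ca. 130 Ci/mmol, 7.2 nM) in Tris-HCl/EDTA/MgCl2/BSA buffer at pH 7.4, 1 h at 30 °C. Nonspecific binding with 10 µM unlabeled agonist. Glass-fiber filtration, then liquid scintillation counting. Duplicates, 3-6 independent experiments.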

The species named for a further test is Homo sapiens. Put plainly: Selectivity for human CB2 receptor over human CB1 receptor.

T2 sequence (P34972 whole entry): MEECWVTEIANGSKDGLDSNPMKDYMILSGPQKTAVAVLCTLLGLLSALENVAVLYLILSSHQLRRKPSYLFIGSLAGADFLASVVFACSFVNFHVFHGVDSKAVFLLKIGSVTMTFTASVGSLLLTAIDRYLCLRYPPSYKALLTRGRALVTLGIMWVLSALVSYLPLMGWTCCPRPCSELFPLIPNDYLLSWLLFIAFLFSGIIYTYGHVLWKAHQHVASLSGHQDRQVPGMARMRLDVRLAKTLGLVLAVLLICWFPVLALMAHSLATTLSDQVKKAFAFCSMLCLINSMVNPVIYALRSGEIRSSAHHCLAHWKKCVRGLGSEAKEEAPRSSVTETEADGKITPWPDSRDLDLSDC
T1 sequence (P21554 whole entry): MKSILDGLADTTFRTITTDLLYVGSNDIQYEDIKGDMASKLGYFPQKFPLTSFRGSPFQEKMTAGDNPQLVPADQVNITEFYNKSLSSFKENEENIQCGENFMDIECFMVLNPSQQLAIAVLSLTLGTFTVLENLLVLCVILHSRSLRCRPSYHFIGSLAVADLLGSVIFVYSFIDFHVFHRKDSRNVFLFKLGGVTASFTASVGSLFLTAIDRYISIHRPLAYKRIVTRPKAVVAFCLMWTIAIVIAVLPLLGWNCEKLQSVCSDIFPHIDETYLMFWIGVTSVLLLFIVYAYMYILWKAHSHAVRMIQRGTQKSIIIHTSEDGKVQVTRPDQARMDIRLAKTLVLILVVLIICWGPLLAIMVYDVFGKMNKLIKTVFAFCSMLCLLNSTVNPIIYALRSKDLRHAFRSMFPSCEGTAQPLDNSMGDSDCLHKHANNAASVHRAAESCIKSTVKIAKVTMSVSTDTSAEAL

In general, Ki refers to a measure of affinity in units of concentration, obtained from inhibition or displacement. A low value points to higher affinity. With `Cc1cc(Cl)cc(C)c1-c1c(C)c(C(=O)NN2CCCCC2)nn1-c1ccc(Cl)cc1Cl`, the Ki was 194 nM at Cannabinoid receptor 1 [1], 116 nM at Cannabinoid receptor 1 [2] and 758 nM on Cannabinoid receptor 2 [3].

As to `O=C(NN1CCCCC1)c1nn(-c2ccc(Cl)cc2Cl)c2c1CCc1cc(Cl)ccc1-2`, the values for the Ki at Cannabinoid receptor 1 [4] and on Cannabinoid receptor 2 [5] were 15 nM and 230 nM, respectively.

With `Cc1c(C(=O)NN2CCCCC2)nn(-c2c(Cl)cc(Cl)cc2Cl)c1-c1ccc(Cl)cc1Cl`, the Ki was determined as 261 nM at Cannabinoid receptor 1 [1], 148 nM on Cannabinoid receptor 1 [2] and 1110 nM at Cannabinoid receptor 2 [3].

For the compound `Cc1cc(Cl)ccc1-c1c(C)c(C(=O)NN2CCCCC2)nn1-c1c(Cl)cc(Cl)cc1Cl`, the values for the Ki at Cannabinoid receptor 1 [1], at Cannabinoid receptor 1 [2] and on Cannabinoid receptor 2 [3] were 251 nM, 152 nM and 1780 nM, respectively.

`Cc1cc(Cl)ccc1-c1c(C)c(C(=O)NN2CCCCC2)nn1-c1ccc(Cl)cc1Cl`: the results for the Ki on Cannabinoid receptor 1 [1], on Cannabinoid receptor 1 [2] and on Cannabinoid receptor 2 [3] were 16.1 nM, 5.83 nM and 1120 nM, respectively.

`Cc1c(C(=O)NN2CCCCC2)nn2c3ccc(Cl)cc3c3cc(Cl)ccc3c12`: the Ratio in the test listed under Homo sapiens is 80.

Take `Cc1c(C(=O)NN2CCCCC2)nn(-c2ccc(Cl)cc2Cl)c1-c1ccc(Cl)cc1Cl`: the Ki at Cannabinoid receptor 1 [1] was 34.2 nM; at Cannabinoid receptor 1 [2] it was 17.9 nM; at Cannabinoid receptor 2 [3], 1040 nM.

Take `O=C(NN1CCCCC1)c1nn(-c2ccc(Cl)cc2Cl)c2c1CCCc1cc(Cl)ccc1-2`: the inhibition constant (Ki) on Cannabinoid receptor 1 [1] stood at 18.4 nM; on Cannabinoid receptor 1 [2], 5.55 nM; at Cannabinoid receptor 1 [4], 0.00035 nM; at Cannabinoid receptor 2 [5] it was 20 nM.

On to `O=C(NN1CCCCC1)c1nn(-c2ccc(Cl)cc2Cl)c2c1CCCCc1cc(Cl)ccc1-2`, for which the results for the Ki at Cannabinoid receptor 1 [1], on Cannabinoid receptor 1 [2] and on Cannabinoid receptor 2 [3] were 40.9 nM, 14.7 nM and 492 nM, respectively.
